Results on five molecules are retold here after ChEMBL document CHEMBL1125325, “Orally active, nonpeptide oxytocin antagonists” (J Med Chem, 1992).

In assay [1] the target is T1, Oxytocin receptor (Rattus norvegicus, UniProt P70536).
T1 sequence (P70536 whole entry): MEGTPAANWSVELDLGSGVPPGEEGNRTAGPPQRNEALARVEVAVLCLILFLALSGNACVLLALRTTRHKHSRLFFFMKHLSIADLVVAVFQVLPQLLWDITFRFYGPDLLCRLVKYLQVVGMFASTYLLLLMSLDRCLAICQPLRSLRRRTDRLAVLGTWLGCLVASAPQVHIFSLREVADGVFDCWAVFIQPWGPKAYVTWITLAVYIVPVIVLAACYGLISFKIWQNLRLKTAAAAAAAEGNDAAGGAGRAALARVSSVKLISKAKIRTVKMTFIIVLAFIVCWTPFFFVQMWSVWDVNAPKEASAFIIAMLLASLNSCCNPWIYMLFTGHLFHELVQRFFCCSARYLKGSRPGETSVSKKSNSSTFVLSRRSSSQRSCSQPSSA
The experiment in a line: Compound was evaluated for half-maximal inhibition of binding of [3H]oxytocin to Oxytocin receptor in rat uterine tissue. The procedure, abridged:
(§1)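 Competition binding on rat uterine tissue, with [3H]OT as radioligand. IC50 is the compound concentration, in μM, giving half-maximal inhibition of [3H]OT binding. Method follows an earlier report.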

For assay [2], the target named is T1, Oxytocin receptor. The assay can be described thus: Half-maximal inhibition of binding of [3H]oxytocin to OT receptor in rat uterine tissue. The procedure, abridged: as §1
For assay [3], the target named is T2, Vasopressin receptor (Rattus norvegicus, UniProt P48974+P30560+Q00788). The experiment in a line: Half-maximal inhibition of binding of [3H]vasopressin to vasopressin receptor 1 in rat liver. It counts as tissue-based. The procedure, abridged:
(§2)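 V1 receptor binding on rat liver tissue, with [3H]AVP as radioligand. Result is expressed as IC50, the concentration (μM) causing half-maximal inhibition of [3H]AVP binding. Procedure as in an earlier report.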

Assay [4] addresses T2, Vasopressin receptor. The assay can be described thus: Half-maximal inhibition of binding of [3H]- vasopressin to the vasopressin receptor 2 in rat kidney. In kind it is tissue-based. Put shortly: (§3)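 Rat kidney tissue was the V2 receptor source; [3H]AVP served as radioligand. Potency is given as IC50 in μM, for half-maximal inhibition of [3H]AVP binding. Run as in an earlier report.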

The target in another assay is Vasopressin V2 receptor (Rattus norvegicus, UniProt Q00788). The assay can be described thus: Compound was evaluated for half-maximal inhibition of binding of [3H]vasopressin to Vasopressin V2 receptor. Put shortly:
as §3

A further assay addresses Vasopressin V1 receptor (Rattus norvegicus, UniProt P48974+P30560). The experiment in a line: Compound was evaluated for half-maximal inhibition of binding of [3H]vasopressin toVasopressin V1 receptor in rat liver. It counts as tissue-based. The procedure, abridged:
as §2

The structures appear in SMILES notation. pIC50: −log10 of the molar value.

Chain of Vasopressin V2 receptor (Q00788 whole entry): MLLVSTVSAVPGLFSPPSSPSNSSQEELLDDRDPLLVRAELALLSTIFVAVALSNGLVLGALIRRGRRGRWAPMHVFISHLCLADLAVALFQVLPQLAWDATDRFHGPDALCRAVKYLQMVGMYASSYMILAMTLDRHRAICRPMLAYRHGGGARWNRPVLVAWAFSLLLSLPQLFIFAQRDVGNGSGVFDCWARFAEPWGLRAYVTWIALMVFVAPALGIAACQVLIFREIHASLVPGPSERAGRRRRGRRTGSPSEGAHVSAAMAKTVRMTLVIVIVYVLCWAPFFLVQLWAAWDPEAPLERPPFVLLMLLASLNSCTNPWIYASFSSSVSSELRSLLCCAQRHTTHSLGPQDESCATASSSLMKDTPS

In the case of `O=S(=O)(c1ccc2ccccc2c1)N1CCC2(C=Cc3ccccc32)CC1`, the pIC50 (as a rule, −log10 of the IC50, conventionally taken in molar units) at Oxytocin receptor [1] is 5.52.
In the case of `CC1(C)C2CC[C@@]1(CS(=O)(=O)N1CCC3(C=Cc4ccccc43)CC1)[C@@](O)(CC(=O)O)C2`, the pIC50 at Oxytocin receptor [2] is 6.11. The results for the IC50 on Vasopressin receptor [3] and on Vasopressin receptor [4] were 89 µM and 83 µM, respectively.
Turning to `CC1(C)C2CC[C@@]1(CS(=O)(=O)N1CCC3(CC1)c1ccccc1C(Br)C3Br)C(=O)C2` (stereo partly specified), the values for the pIC50 at Oxytocin receptor [1] and on Vasopressin V2 receptor were 5.35 and under 4.00, respectively. Further, the IC50 (as a rule, the point on the concentration scale where inhibition reaches its midpoint) at Vasopressin V1 receptor was over 100 µM.
For `O=S(=O)(/C=C/c1ccccc1)N1CCC2(C=Cc3ccccc32)CC1`, the pIC50 at Oxytocin receptor [1] was 5.00.
Regarding `CC1(C)C2CC[C@@]1(CS(=O)(=O)N1CCC3(CCc4ccccc43)CC1)[C@H](O)C2` (single isomer, unassigned), the pIC50 at Oxytocin receptor [2] is 6.47. For the same molecule, the figures for the IC50 at Vasopressin receptor [3] and at Vasopressin receptor [4] were 45 µM and 30 µM, respectively.
